Assay results as given in ChEMBL document CHEMBL1772948, “Chemistry and biology of macrolide antiparasitic agents” (J Med Chem, 2011).
Converted amounts (≈) assume the structure as drawn. The source made the active and inactive calls. The calls are words filed in the database; no cut-off is given here.

Columns and labels:
Toxoplasma gondii [1] = test: Antiparasitic activity against Toxoplasma gondii 2F-1 expressing yellow fluorescent protein infected in HFF after 4 days; format: functional, organism-based; details: 2F-1, 96 h
Bacillus subtilis = test: Antibacterial activity against Bacillus subtilis; format: functional
HFF = test: Cytotoxicity against HFF after 48 hrs by MTS assay; format: cell-based; details: human
In short: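 Low-passage HFF seeded in 96-well plates and incubated 24h at 37 °C, then exposed to varying macrolide concentrations for 2 days; medium replaced with fresh medium plus MTS, 4h at 37 °C, absorbance 490 nm; CC50 = dose reducing viability by 50%.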

Toxoplasma gondii [2] = test: Antiparasitic activity against yellow fluorescent protein expressing Toxoplasma gondii 2F-1 infected in HFF treated immediately after infection measured after 48 hrs; format: functional, organism-based; details: 2F-1, 48 h
Toxoplasma gondii [3] = test: Antiparasitic activity against yellow fluorescent protein expressing Toxoplasma gondii 2F-1 treated immediately after infection for 48 hrs followed by reinoculated into fresh HFF monolayers measured after 48 hrs; format: functional, organism-based; details: 2F-1, 48 h
In short: (§1)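 Two-cycle protocol in HFF at 37 °C, 5% CO2, DMEM with 10% FBS. "0h": compound added with parasites, 48 h. "6h": parasites pre-incubated 6 h, uninvaded parasites removed, fresh medium with compound added, 42 h. Released tachyzoites were then harvested, purified and inoculated into fresh HFF without compound for the 2nd cycle. At least triplicate.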

Toxoplasma gondii [4] = test: Antiparasitic activity against yellow fluorescent protein expressing Toxoplasma gondii 2F-1 infected in HFF treated 6 hrs after infection measured after 48 hrs; format: functional, organism-based
Toxoplasma gondii [5] = test: Antiparasitic activity against yellow fluorescent protein expressing Toxoplasma gondii 2F-1 treated 6 hrs after infection for 42 hrs followed by reinoculated into fresh HFF monolayers measured after 48 hrs; format: functional, organism-based; in short: as §1
Toxoplasma gondii [6] = test: Antiparasitic activity against green fluorescent protein expressing […] deficient Toxoplasma gondii RH infected in HFF assessed as decrease in density of parasitophorous vacuoles at 10 uM treated immediately after infection measured after 24 hrs by microscopic analysis; format: functional, organism-based
In short: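 GFP T. gondii RHΔhxgprt in HFF, compound (10 μM) added either with the inoculum ("0h") or after 6 h pre-infection and washing ("6h"); vacuoles per microscope field scored at 24 h, at least 20 random fields from each of three experiments.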

| SMILES | MIC (Bacillus subtilis) [µM] | IC50 (Toxoplasma gondii [1]) [µM] | CC50 (HFF) [µM] | IC50 (Toxoplasma gondii [2]) [µM] | IC50 (Toxoplasma gondii [3]) [µM] | IC50 (Toxoplasma gondii [4]) [µM] | IC50 (Toxoplasma gondii [5]) [µM] | Activity (Toxoplasma gondii [6]) |
| --- | --- | --- | --- | --- | --- | --- | --- | --- |
| C=CCO[C@]1(C)C[C@@H](C)CN(CCC)[C@H](C)[C@@H](O)[C@](C)(O)[C@@H](CC)OC(=O)[C@H](C)[C@@H](O[C@H]2C[C@@](C)(OC)[C@@H](O)[C@H](C)O2)[C@H](C)[C@H]1O[C@@H]1O[C@H](C)C[C@H](N(C)C)[C@H]1O | 10 (≈ 8.17 µg/mL) | 15 | 42 | – | – | – | – | – |
| CC[C@H]1OC(=O)[C@H](C)[C@@H](O[C@H]2C[C@@](C)(OC)[C@@H](O)[C@H](C)O2)[C@H](C)[C@@H](O[C@@H]2O[C@H](C)C[C@H](N(C)C)[C@H]2O)[C@](C)(O)C[C@@H](C)/C(=N\OC)[C@H](C)[C@@H](O)[C@]1(C)O | 0.04 (≈ 0.0305 µg/mL) | 14 | 22 | – | – | – | – | – |
| CC[C@H]1OC(=O)[C@H](C)[C@@H](O[C@H]2C[C@@](C)(OC)[C@@H](O)[C@H](C)O2)[C@H](C)[C@@H](O[C@@H]2O[C@H](C)C[C@H](N(C)C)[C@H]2O)[C@](C)(OC)C[C@@H](C)CN(C(=O)NCc2ccccc2)[C@H](C)[C@@H](O)[C@]1(C)O | 1.5 (≈ 1.32 µg/mL) | 16 | 62 | – | – | – | – | – |
| C=CCO[C@]1(C)C[C@@H](C)CN(CC=C)[C@H](C)[C@@H](O)[C@](C)(O)[C@@H](CC)OC(=O)[C@H](C)[C@@H](O[C@H]2C[C@@](C)(OC)[C@@H](O)[C@H](C)O2)[C@H](C)[C@H]1O[C@@H]1O[C@H](C)C[C@H](N(C)C)[C@H]1O | 5 (≈ 4.08 µg/mL) | 12 | 38 | – | – | – | – | – |
| CC[C@H]1OC(=O)[C@H](C)[C@@H](O[C@H]2C[C@@](C)(OC)[C@@H](O)[C@H](C)O2)[C@H](C)[C@@H](O[C@@H]2O[C@H](C)C[C@H](N(C)C)[C@H]2O)[C@](C)(OC)C[C@@H](C)CN[C@H](C)[C@@H](O)[C@]1(C)O | 2.5 (≈ 1.87 µg/mL) | 106 | 460 | – | – | – | – | – |
| C=CCO[C@]1(C)C[C@@H](C)CN(C(=O)NCC)[C@H](C)[C@@H](O)[C@](C)(O)[C@@H](CC)OC(=O)[C@H](C)[C@@H](O[C@H]2C[C@@](C)(OC)[C@@H](O)[C@H](C)O2)[C@H](C)[C@H]1O[C@@H]1O[C@H](C)C[C@H](N(C)C)[C@H]1O | 5 (≈ 4.23 µg/mL) | 33 | 90 | – | – | – | – | – |
| CCNC(=O)N1C[C@H](C)C[C@@](C)(OC)[C@H](O[C@@H]2O[C@H](C)C[C@H](N(C)C)[C@H]2O)[C@@H](C)[C@H](O[C@H]2C[C@@](C)(OC)[C@@H](O)[C@H](C)O2)[C@@H](C)C(=O)O[C@H](CC)[C@@](C)(O)[C@H](O)[C@H]1C | 10 (≈ 8.2 µg/mL) | 59 | 409 | – | – | – | – | – |
| CCCN1C[C@H](C)C[C@@](C)(OC)[C@H](O[C@@H]2O[C@H](C)C[C@H](N(C)C)[C@H]2O)[C@@H](C)[C@H](O[C@H]2C[C@@](C)(OC)[C@@H](O)[C@H](C)O2)[C@@H](C)C(=O)O[C@H](CC)[C@@](C)(O)[C@H](O)[C@H]1C | 1.2 (≈ 0.949 µg/mL) | 20 | 106 | – | – | – | – | – |
| CCNC(=O)N1C[C@H](C)C[C@@](C)(O)[C@H](O[C@@H]2O[C@H](C)C[C@H](N(C)C)[C@H]2O)[C@@H](C)[C@H](O[C@H]2C[C@@](C)(OC)[C@@H](O)[C@H](C)O2)[C@@H](C)C(=O)O[C@H](CC)[C@@](C)(O)[C@H](O)[C@H]1C | 10 (≈ 8.06 µg/mL) | 85 | 480 | – | – | – | – | – |
| C=CCO[C@]1(C)C[C@@H](C)CN(Cc2ccccc2)[C@H](C)[C@@H](O)[C@](C)(O)[C@@H](CC)OC(=O)[C@H](C)[C@@H](O[C@H]2C[C@@](C)(OC)[C@@H](O)[C@H](C)O2)[C@H](C)[C@H]1O[C@@H]1O[C@H](C)C[C@H](N(C)C)[C@H]1O | 6 (≈ 5.19 µg/mL) | 5 | 14 | 7 | 10 | > 10 | > 10 | – |
| C=CCO[C@]1(C)C[C@@H](C)CN(C(=O)NCc2ccccc2)[C@H](C)[C@@H](O)[C@](C)(O)[C@@H](CC)OC(=O)[C@H](C)[C@@H](O[C@H]2C[C@@](C)(OC)[C@@H](O)[C@H](C)O2)[C@H](C)[C@H]1O[C@@H]1O[C@H](C)C[C@H](N(C)C)[C@H]1O | 1.5 (≈ 1.36 µg/mL) | 6 | 28 | – | – | – | – | – |
| CC[C@H]1OC(=O)[C@H](C)[C@@H](O[C@H]2C[C@@](C)(OC)[C@@H](O)[C@H](C)O2)[C@H](C)[C@@H](O[C@@H]2O[C@H](C)C[C@H](N(C)C)[C@H]2O)[C@](C)(OC)C[C@@H](C)CN(C)[C@H](C)[C@@H](O)[C@]1(C)O | 5 (≈ 3.82 µg/mL) | 89 | 454 | – | – | – | – | – |

More lines, main results first:

| MIC (Bacillus subtilis) [µM] | SMILES | IC50 (Toxoplasma gondii [1]) [µM] | CC50 (HFF) [µM] | IC50 (Toxoplasma gondii [2]) [µM] | IC50 (Toxoplasma gondii [3]) [µM] | IC50 (Toxoplasma gondii [4]) [µM] | IC50 (Toxoplasma gondii [5]) [µM] | Activity (Toxoplasma gondii [6]) |
| --- | --- | --- | --- | --- | --- | --- | --- | --- |
| 1.2 (≈ 0.882 µg/mL) | CC[C@H]1OC(=O)[C@H](C)[C@@H](O[C@H]2C[C@@](C)(OC)[C@@H](O)[C@H](C)O2)[C@H](C)[C@@H](O[C@@H]2O[C@H](C)C[C@H](N(C)C)[C@H]2O)[C@](C)(O)C[C@@H](C)CN[C@H](C)[C@@H](O)[C@]1(C)O | 65 | 386 | – | – | – | – | – |
| 0.6 (≈ 0.512 µg/mL) | CC[C@H]1OC(=O)[C@H](C)[C@@H](O[C@H]2C[C@@](C)(OC)[C@@H](O)[C@H](C)O2)[C@H](C)[C@@H](O[C@@H]2O[C@H](C)C[C@H](N(C)C)[C@H]2O)[C@](C)(O)C[C@@H](C)CN(CCCc2ccccc2)[C@H](C)[C@@H](O)[C@]1(C)O | – | 33 | 4 | 0.6 | 8 | 0.6 | Active |
| 0.04 (≈ 0.0294 µg/mL) | CC[C@H]1OC(=O)[C@H](C)[C@@H](O[C@H]2C[C@@](C)(OC)[C@@H](O)[C@H](C)O2)[C@H](C)[C@@H](O[C@@H]2O[C@H](C)C[C@H](N(C)C)[C@H]2O)[C@](C)(O)C[C@@H](C)C(=O)[C@H](C)[C@@H](O)[C@]1(C)O [ERYTHROMYCIN] | 93 | 475 | – | – | – | – | – |
| 0.04 (≈ 0.0299 µg/mL) | CC[C@H]1OC(=O)[C@H](C)[C@@H](O[C@H]2C[C@@](C)(OC)[C@@H](O)[C@H](C)O2)[C@H](C)[C@@H](O[C@@H]2O[C@H](C)C[C@H](N(C)C)[C@H]2O)[C@](C)(OC)C[C@@H](C)C(=O)[C@H](C)[C@@H](O)[C@]1(C)O [CLARITHROMYCIN] | 31 | 260 | – | – | – | – | – |
| 1.2 (≈ 1.04 µg/mL) | CC[C@H]1OC(=O)[C@H](C)[C@@H](O[C@H]2C[C@@](C)(OC)[C@@H](O)[C@H](C)O2)[C@H](C)[C@@H](O[C@@H]2O[C@H](C)C[C@H](N(C)C)[C@H]2O)[C@](C)(O)C[C@@H](C)CN(C(=O)NCc2ccccc2)[C@H](C)[C@@H](O)[C@]1(C)O | 12 | 222 | – | – | – | – | – |
| 0.04 (≈ 0.0316 µg/mL) | CCCO/N=C1\[C@H](C)C[C@@](C)(O)[C@H](O[C@@H]2O[C@H](C)C[C@H](N(C)C)[C@H]2O)[C@@H](C)[C@H](O[C@H]2C[C@@](C)(OC)[C@@H](O)[C@H](C)O2)[C@@H](C)C(=O)O[C@H](CC)[C@@](C)(O)[C@H](O)[C@H]1C | 1.6 | 7 | – | – | – | – | – |
| 0.04 (≈ 0.0336 µg/mL) | CC[C@H]1OC(=O)[C@H](C)[C@@H](O[C@H]2C[C@@](C)(OC)[C@@H](O)[C@H](C)O2)[C@H](C)[C@@H](O[C@@H]2O[C@H](C)C[C@H](N(C)C)[C@H]2O)[C@](C)(O)C[C@@H](C)/C(=N\OCc2ccccc2)[C@H](C)[C@@H](O)[C@]1(C)O | 1.4 | 3 | – | – | – | – | – |
| 0.3 (≈ 0.252 µg/mL) | CC[C@H]1OC(=O)[C@H](C)[C@@H](O[C@H]2C[C@@](C)(OC)[C@@H](O)[C@H](C)O2)[C@H](C)[C@@H](O[C@@H]2O[C@H](C)C[C@H](N(C)C)[C@H]2O)[C@](C)(OC)C[C@@H](C)CN(Cc2ccccc2)[C@H](C)[C@@H](O)[C@]1(C)O | 2 | 13 | 7 | 5 | 10 | 4 | – |
| 0.04 (≈ 0.0316 µg/mL) | C=CCO/N=C1\[C@H](C)C[C@@](C)(O)[C@H](O[C@@H]2O[C@H](C)C[C@H](N(C)C)[C@H]2O)[C@@H](C)[C@H](O[C@H]2C[C@@](C)(OC)[C@@H](O)[C@H](C)O2)[C@@H](C)C(=O)O[C@H](CC)[C@@](C)(O)[C@H](O)[C@H]1C | 2.7 | 16 | – | – | – | – | – |
| 0.6 (≈ 0.466 µg/mL) | CCCN1C[C@H](C)C[C@@](C)(O)[C@H](O[C@@H]2O[C@H](C)C[C@H](N(C)C)[C@H]2O)[C@@H](C)[C@H](O[C@H]2C[C@@](C)(OC)[C@@H](O)[C@H](C)O2)[C@@H](C)C(=O)O[C@H](CC)[C@@](C)(O)[C@H](O)[C@H]1C | 16 | 139 | – | – | – | – | – |
| 0.3 (≈ 0.233 µg/mL) | C=CCN1C[C@H](C)C[C@@](C)(O)[C@H](O[C@@H]2O[C@H](C)C[C@H](N(C)C)[C@H]2O)[C@@H](C)[C@H](O[C@H]2C[C@@](C)(OC)[C@@H](O)[C@H](C)O2)[C@@H](C)C(=O)O[C@H](CC)[C@@](C)(O)[C@H](O)[C@H]1C | 13 | 103 | – | – | – | – | – |
| 0.8 (≈ 0.631 µg/mL) | C=CCN1C[C@H](C)C[C@@](C)(OC)[C@H](O[C@@H]2O[C@H](C)C[C@H](N(C)C)[C@H]2O)[C@@H](C)[C@H](O[C@H]2C[C@@](C)(OC)[C@@H](O)[C@H](C)O2)[C@@H](C)C(=O)O[C@H](CC)[C@@](C)(O)[C@H](O)[C@H]1C | 13 | 84 | – | – | – | – | – |
